Source: ChEMBL document CHEMBL1138439, “Synthesis and structure-activity relationship of novel diarylpyrazole imide analogues as CB1 cannabinoid receptor ligands” (Bioorg Med Chem, 2009)

Test system: Mus musculus
Test: Reduction in body weight of diet induced obese C57BL/6J mouse at 10 mL/kg, po for 14 days
Type: functional
Parameters: scale not given: the % may be the effect or the level left
Conditions: not given
How it was run: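 Body weight change (g) from start was tracked daily over days 0–14 and compared with a vehicle-treated control group.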

**Q.** With `Cc1c(C(=O)NC(=O)C(C)(C)C)nn(-c2ccc(Cl)cc2Cl)c1-c1ccc(Cl)cc1` as the compound, how does the Activity read?
**A.** 2.2%

**Q.** `Cc1c(C(=O)NN2CCCCC2)nn(-c2ccc(Cl)cc2Cl)c1-c1ccc(Cl)cc1` [RIMONABANT] was tested. Which Activity did it give?
**A.** 11.5%

Molecular target: Cannabinoid receptor 1 (Rattus norvegicus, UniProt P20272)
Sequence (P20272 whole entry): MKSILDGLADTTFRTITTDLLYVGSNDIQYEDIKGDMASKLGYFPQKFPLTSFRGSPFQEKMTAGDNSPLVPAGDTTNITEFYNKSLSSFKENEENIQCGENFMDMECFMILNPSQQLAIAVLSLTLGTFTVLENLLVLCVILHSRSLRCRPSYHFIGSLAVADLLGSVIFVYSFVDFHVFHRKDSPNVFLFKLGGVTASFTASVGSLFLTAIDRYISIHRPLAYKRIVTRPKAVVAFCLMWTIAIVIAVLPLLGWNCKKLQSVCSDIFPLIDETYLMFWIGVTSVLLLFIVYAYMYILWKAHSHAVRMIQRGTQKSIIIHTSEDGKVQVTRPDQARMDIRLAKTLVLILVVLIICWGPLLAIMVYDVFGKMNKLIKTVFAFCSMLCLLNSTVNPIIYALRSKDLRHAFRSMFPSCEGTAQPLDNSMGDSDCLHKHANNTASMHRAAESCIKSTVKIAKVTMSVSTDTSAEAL
Test: Displacement of [3H]CP-55940 from CB1R in Sprague-Dawley rat cerebellar membrane
Parameters: species or system Cerebellum
Conditions: not given

**Q.** With `Cc1c(C(=O)NC(=O)NCC2CCCCC2)nn(-c2ccc(Cl)cc2Cl)c1-c1ccc(Cl)cc1` as the compound, how does the IC50 read?
**A.** ND(Insoluble)

**Q.** Which IC50 does the source give for `Cc1c(C(=O)NC(=O)NC(C)(C)C)nn(-c2ccc(Cl)cc2Cl)c1-c1ccc(Cl)cc1` here?
**A.** ND(Insoluble)

Same assay, conditions: read-out: IC50

**Q.** `CCCCS(=O)(=O)NC(=O)c1nn(-c2ccc(Cl)cc2Cl)c(-c2ccc(Cl)cc2)c1C` was tested. Which IC50 did it give?
**A.** > 10000 nM

**Q.** For `Cc1c(C(=O)N(C)C(=O)C2CCCCC2)nn(-c2ccc(Cl)cc2Cl)c1-c1ccc(Cl)cc1`, which IC50 is on record?
**A.** 167 nM

**Q.** With `CCCS(=O)(=O)NC(=O)c1nn(-c2ccc(Cl)cc2Cl)c(-c2ccc(Cl)cc2)c1C` as the compound, how does the IC50 read?
**A.** > 10000 nM

**Q.** For `Cc1c(C(=O)NS(=O)(=O)C(C)C)nn(-c2ccc(Cl)cc2Cl)c1-c1ccc(Cl)cc1`, which IC50 is on record?
**A.** > 10000 nM

**Q.** Which IC50 does the source give for `Cc1c(C(=O)NS(=O)(=O)Cc2ccccc2)nn(-c2ccc(Cl)cc2Cl)c1-c1ccc(Cl)cc1` here?
**A.** > 10000 nM

**Q.** For `Cc1c(C(=O)N(C)C(=O)C(C)(C)C)nn(-c2ccc(Cl)cc2Cl)c1-c1ccc(Cl)cc1`, which IC50 is on record?
**A.** 220 nM

**Q.** `Cc1c(C(=O)NS(=O)(=O)c2ccc(F)cc2)nn(-c2ccc(Cl)cc2Cl)c1-c1ccc(Cl)cc1` was tested. Which IC50 did it give?
**A.** 1200 nM

**Q.** `Cc1c(C(=O)NS(=O)(=O)c2cccc(F)c2)nn(-c2ccc(Cl)cc2Cl)c1-c1ccc(Cl)cc1` was tested. Which IC50 did it give?
**A.** > 10000 nM

**Q.** With `CCC(CC)C(=O)N(C)C(=O)c1nn(-c2ccc(Cl)cc2Cl)c(-c2ccc(Cl)cc2)c1C` as the compound, how does the IC50 read?
**A.** 265 nM

**Q.** With `Cc1c(C(=O)NS(=O)(=O)c2ccccc2)nn(-c2ccc(Cl)cc2Cl)c1-c1ccc(Cl)cc1` as the compound, how does the IC50 read?
**A.** 3640 nM

**Q.** `CCC(C)(C)C(=O)N(C)C(=O)c1nn(-c2ccc(Cl)cc2Cl)c(-c2ccc(Cl)cc2)c1C` was tested. Which IC50 did it give?
**A.** 227 nM

**Q.** With `Cc1ccc(S(=O)(=O)NC(=O)c2nn(-c3ccc(Cl)cc3Cl)c(-c3ccc(Cl)cc3)c2C)cc1` as the compound, how does the IC50 read?
**A.** > 10000 nM

**Q.** How did the IC50 turn out when `Cc1c(C(=O)NS(=O)(=O)c2ccc(Cl)cc2)nn(-c2ccc(Cl)cc2Cl)c1-c1ccc(Cl)cc1` was run?
**A.** > 10000 nM

**Q.** How did the IC50 turn out when `CCCC(CCC)C(=O)N(C)C(=O)c1nn(-c2ccc(Cl)cc2Cl)c(-c2ccc(Cl)cc2)c1C` was run?
**A.** 247 nM

**Q.** Which IC50 does the source give for `Cc1c(C(=O)NS(=O)(=O)c2cccc(Cl)c2)nn(-c2ccc(Cl)cc2Cl)c1-c1ccc(Cl)cc1` here?
**A.** 1200 nM
